ChEMBL document CHEMBL1140540, “Investigating the antiproliferative activity of quinoline-5,8-diones and styrylquinolinecarboxylic acids on tumor cell lines” (Bioorg Med Chem Lett, 2007)

Key:
P388 [1] = assay: Antiproliferative activity against mouse P388 cells at 0.1 uM by MTT assay; format: functional
In short: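 P388 cells in RPMI 1640 with 2 mM L-glutamine, 1.5 g/L NaHCO3, 4.5 g/L glucose, 1.0 mM pyruvate and 10% FBS, at 37 °C in 5% CO2. Plated 24 h before treatment, then 72 h exposure at a single concentration. MTT readout: 4 h MTT, DMF/SDS lysis, OD570 after 24 h. Value expressed as percent inhibition of proliferation.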

[2] = Lipophilicity, log K of the compound; format: physicochemical; conditions: HPLC
In short: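 Hydrophobicity determined by HPLC.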

P388 [3] = assay: Antiproliferative activity against mouse P388 cells by MTT assay; format: functional, cell-based
In short: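 P388 cells in RPMI 1640 with 2 mM L-glutamine, 1.5 g/L NaHCO3, 4.5 g/L glucose, 1.0 mM pyruvate and 10% FBS, at 37 °C in 5% CO2. Plated 24 h before treatment, then exposed 72 h to varying concentrations. MTT 4 h at 37 °C, DMF/SDS lysis, OD570 after 24 h. IC50 from triplicates, 3–7 repeat experiments.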

SK-N-MC = assay: Antiproliferative activity against human SK-N-MC cells by MTT assay; format: functional, cell-based
In short: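 SK-N-MC cells in MEM with 10% (v/v) FBS, 1.0 mM sodium pyruvate, 1% non-essential amino acids, L-glutamine, penicillin/streptomycin and fungizone. Plated 24 h before dosing and exposed 72 h to varying concentrations. MTT added for 4 h at 37 °C, then DMF/SDS lysis, with OD570 read after 24 h. IC50 from triplicate wells, experiments repeated 3–7 times.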

| Structure (SMILES) | inhibition at 0.1 µM (P388 [1]) | log K [2] | IC50 (P388 [3]) | IC50 (SK-N-MC) |
| --- | --- | --- | --- | --- |
| Oc1cccc2ccc(/C=C/c3cccc(Cl)c3)nc12 | 15% | 1.5395 |  |  |
| CCCC(=O)NC1=CC(=O)c2ccc(C)nc2C1=O |  |  | 1.51 µM |  |
| CC(=O)NC1=CC(=O)c2ccc(C)nc2C1=O |  | 0.2227 | 1.61 µM | > 6.25 µM |
| Cc1ccc2c(n1)C(=O)C(N)=CC2=O |  |  | 10.3 µM |  |
| O=[N+]([O-])c1cc([N+](=O)[O-])c2cccnc2c1O |  | 0.7154 | 7.14 µM | > 6.25 µM |
| O=C(O)c1ccc2nc(/C=C/c3ccc(Cl)cc3)ccc2c1 |  | 1.6043 | 116 µM |  |
| O=C(O)c1ccc2nc(/C=C/c3ccccc3O)ccc2c1 |  | 1.3842 | 51.1 µM |  |
| O=C(O)c1ccc(C(=O)O)c2nc(/C=C/c3ccccc3Br)ccc12 |  | 1.2062 | 89.4 µM |  |
| COc1cccc(/C=C/c2ccc3c(C(=O)O)cccc3n2)c1 |  | 1.2263 | 100 µM |  |
| O=C(O)c1ccc2nc(/C=C/c3cccc(Cl)c3)ccc2c1 |  | 1.6315 | 110 µM |  |
| COc1cccc(/C=C/c2ccc3c(C(=O)O)ccc(C(=O)O)c3n2)c1 | 25% | 1.1811 |  |  |
| O=C(O)c1cccc2nc(/C=C/c3ccc(Br)cc3)ccc12 |  | 1.4397 | 109 µM |  |
| O=[N+]([O-])c1cc([N+](=O)[O-])c2ccc(/C=C/c3ccc(Cl)cc3)nc2c1O |  |  | 7.14 µM |  |
| COc1ccc(/C=C/c2ccc3c(NC(C)=O)cc(NC(C)=O)c(OC(C)=O)c3n2)c(OC)c1 | 20% |  |  |  |
| O=C(O)c1cc([N+](=O)[O-])c2ccc(/C=C/c3ccccc3Cl)nc2c1O |  |  | 158 µM |  |
| Cc1ccc2c(n1)C(=O)C(NC(=O)CCc1ccccc1)=CC2=O |  |  | 1.44 µM |  |
| Cc1ccc2c(n1)C(=O)C(NC(=O)/C=C/c1ccccc1)=CC2=O |  |  | 2.39 µM |  |
| O=C(O)c1cccc2ccc(/C=C/c3ccccc3O)nc12 |  | 1.6787 | 13.6 µM |  |
| O=C(O)c1ccc(C(=O)O)c2nc(/C=C/c3ccc(Cl)cc3)ccc12 |  | 1.2107 | 110 µM |  |
| CCC(=O)NC1=CC(=O)c2ccc(C)nc2C1=O |  |  | 1.43 µM |  |
| O=C(O)c1ccc(C(=O)O)c2nc(/C=C/c3cccc(Cl)c3)ccc12 |  | 1.2163 | 114 µM |  |
| COC1=CC(=O)c2ccc(C)nc2C1=O |  | 0.0907 | 6.1 µM | 4.26 µM |
| COc1ccc(/C=C/c2ccc3c([N+](=O)[O-])cc([N+](=O)[O-])c(O)c3n2)cc1 |  |  | 79.1 µM |  |
| O=C(O)c1cccc2ccc(/C=C/c3ccc(Cl)cc3)nc12 |  | 1.8165 | 15.3 µM |  |
| O=C(O)c1cccc2nc(/C=C/c3ccccc3O)ccc12 | 30% | 1.255 |  |  |
| O=C(O)c1ccc2ccc(/C=C/c3ccccc3O)nc2c1 | 30% | 1.3678 |  |  |
| CC(=O)Nc1cc(NC(C)=O)c2ccc(/C=C/c3ccccc3Br)nc2c1OC(C)=O |  |  | 6.58 µM |  |
| COc1ccc(/C=C/c2ccc3c([N+](=O)[O-])cc(C(=O)O)c(O)c3n2)cc1 |  |  | 148 µM |  |
| O=C(O)c1ccc(C(=O)O)c2nc(/C=C/c3ccccc3Cl)ccc12 |  | 1.2047 | 114 µM |  |
